Key:
[1] = Half life for the spontaneous hydrolysis in buffer was measured; format: ADME
Summary of the method: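 Inhibitor (0.1 mM final) in 0.05 M Tris pH 7.8 with 10% v/v Me2SO. Spontaneous hydrolysis followed as absorbance rise at 270 nm (phenoxy), 280 nm (4-chlorophenoxy) or 277 nm (4-fluorophenoxy). Half-lives from first-order plots of ln(Af − At) vs time, Af being final absorbance of monophenyl ester plus phenol.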

[2] = target: Dipeptidyl peptidase 4 (Homo sapiens) (UniProt P27487)
[3] = target: Chymotrypsinogen A (Bos taurus) (UniProt P00766); assay: The second order inhibition rate constant for the compound was measured against chymotrypsinogen
[4] = target: Cathepsin B (Homo sapiens) (UniProt P07858); assay: The second order inhibition rate constant for the compound was measured against cathepsin B; NI-No inhibition after 30 min of incubation of enzyme with inhibitor
Summary of the method: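 Cathepsin B incubated with inhibitor in 100 mM KH2PO4, 1.33 mM EDTA, 2.7 mM fresh cysteine pH 6.0, 8-9% Me2SO, 23 °C. Aliquots assayed with Z-Arg-Arg-AMC, fluorescence at ex 380/em 460 nm. kobs from ln v/v0 vs time. NI means no inhibition after 30 min.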

[5] = target: T1, Chymotrypsin-like elastase family member 2A (Sus scrofa) (UniProt P08419); assay: The second order inhibition rate constant for the compound was measured against PPE; NI-No inhibition after 30 min of incubation of enzyme with inhibitor
T1 sequence (whole entry): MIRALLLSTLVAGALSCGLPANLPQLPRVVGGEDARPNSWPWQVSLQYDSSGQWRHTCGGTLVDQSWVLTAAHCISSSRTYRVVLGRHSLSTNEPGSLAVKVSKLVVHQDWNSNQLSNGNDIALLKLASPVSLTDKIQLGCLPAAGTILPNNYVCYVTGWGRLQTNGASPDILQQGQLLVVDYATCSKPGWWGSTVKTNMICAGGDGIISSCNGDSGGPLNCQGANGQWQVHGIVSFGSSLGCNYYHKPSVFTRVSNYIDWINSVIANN

[6] = target: T2, Neutrophil elastase (Homo sapiens) (UniProt P08246); assay: The second order inhibition rate constant for the compound was measured against HLE; NI-No inhibition after 30 min of incubation of enzyme with inhibitor
T2 sequence (whole entry): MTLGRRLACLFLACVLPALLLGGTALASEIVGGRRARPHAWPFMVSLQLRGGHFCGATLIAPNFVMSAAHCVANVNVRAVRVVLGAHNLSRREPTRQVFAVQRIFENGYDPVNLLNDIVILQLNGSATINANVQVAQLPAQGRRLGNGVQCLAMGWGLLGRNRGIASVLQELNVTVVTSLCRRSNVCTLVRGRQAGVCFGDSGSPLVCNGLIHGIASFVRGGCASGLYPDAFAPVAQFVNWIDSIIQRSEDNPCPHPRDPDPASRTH

Papain (Carica papaya) = target: T3, Papain (Carica papaya) (UniProt P00784); assay: The second order inhibition rate constant for the compound was measured against papain; NI-No inhibition after 30 min of incubation of enzyme with inhibitor
T3 sequence (whole entry): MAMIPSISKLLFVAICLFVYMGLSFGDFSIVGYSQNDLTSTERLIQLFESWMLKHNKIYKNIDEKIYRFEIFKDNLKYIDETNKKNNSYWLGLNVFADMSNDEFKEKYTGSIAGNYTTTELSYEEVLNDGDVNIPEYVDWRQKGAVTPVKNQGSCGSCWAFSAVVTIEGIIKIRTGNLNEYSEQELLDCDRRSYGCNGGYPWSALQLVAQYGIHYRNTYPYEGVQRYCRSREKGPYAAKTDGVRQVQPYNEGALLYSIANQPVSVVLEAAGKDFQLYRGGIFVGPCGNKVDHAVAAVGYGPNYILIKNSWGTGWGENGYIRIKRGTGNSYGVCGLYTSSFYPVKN
Summary of the method: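 Papain incubated with inhibitor in 50 mM Tris-HCl, 2 mM EDTA, 5 mM fresh cysteine pH 7.5, 8-9% Me2SO, 23 °C. Aliquots assayed with Bz-Arg-AMC, fluorescence at ex 380/em 460 nm. kobs from ln v/v0 vs time. NI means no inhibition after 30 min.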

[7] = target: Chymotrypsinogen A (Bos taurus) (UniProt P00766)
[8] = target: T4, Choline O-acetyltransferase (Rattus norvegicus) (UniProt P32738)
T4 sequence (whole entry): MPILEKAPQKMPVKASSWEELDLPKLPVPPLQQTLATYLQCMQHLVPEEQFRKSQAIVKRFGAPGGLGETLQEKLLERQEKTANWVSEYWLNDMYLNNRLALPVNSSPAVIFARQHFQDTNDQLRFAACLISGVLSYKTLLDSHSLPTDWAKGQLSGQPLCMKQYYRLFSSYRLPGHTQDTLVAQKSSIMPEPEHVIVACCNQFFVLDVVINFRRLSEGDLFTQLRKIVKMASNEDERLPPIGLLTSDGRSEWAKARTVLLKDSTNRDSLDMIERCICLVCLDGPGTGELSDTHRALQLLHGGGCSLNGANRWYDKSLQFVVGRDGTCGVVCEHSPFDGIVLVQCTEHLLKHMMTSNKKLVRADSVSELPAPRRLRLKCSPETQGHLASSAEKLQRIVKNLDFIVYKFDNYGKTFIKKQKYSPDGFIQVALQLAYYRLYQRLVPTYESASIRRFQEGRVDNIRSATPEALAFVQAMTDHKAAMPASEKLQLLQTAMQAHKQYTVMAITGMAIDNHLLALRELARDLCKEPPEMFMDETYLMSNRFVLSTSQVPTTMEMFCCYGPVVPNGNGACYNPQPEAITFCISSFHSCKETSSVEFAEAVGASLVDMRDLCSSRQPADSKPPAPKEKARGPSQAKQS

Sequence of Dipeptidyl peptidase 4 (Homo sapiens) (P27487 whole entry, looked up): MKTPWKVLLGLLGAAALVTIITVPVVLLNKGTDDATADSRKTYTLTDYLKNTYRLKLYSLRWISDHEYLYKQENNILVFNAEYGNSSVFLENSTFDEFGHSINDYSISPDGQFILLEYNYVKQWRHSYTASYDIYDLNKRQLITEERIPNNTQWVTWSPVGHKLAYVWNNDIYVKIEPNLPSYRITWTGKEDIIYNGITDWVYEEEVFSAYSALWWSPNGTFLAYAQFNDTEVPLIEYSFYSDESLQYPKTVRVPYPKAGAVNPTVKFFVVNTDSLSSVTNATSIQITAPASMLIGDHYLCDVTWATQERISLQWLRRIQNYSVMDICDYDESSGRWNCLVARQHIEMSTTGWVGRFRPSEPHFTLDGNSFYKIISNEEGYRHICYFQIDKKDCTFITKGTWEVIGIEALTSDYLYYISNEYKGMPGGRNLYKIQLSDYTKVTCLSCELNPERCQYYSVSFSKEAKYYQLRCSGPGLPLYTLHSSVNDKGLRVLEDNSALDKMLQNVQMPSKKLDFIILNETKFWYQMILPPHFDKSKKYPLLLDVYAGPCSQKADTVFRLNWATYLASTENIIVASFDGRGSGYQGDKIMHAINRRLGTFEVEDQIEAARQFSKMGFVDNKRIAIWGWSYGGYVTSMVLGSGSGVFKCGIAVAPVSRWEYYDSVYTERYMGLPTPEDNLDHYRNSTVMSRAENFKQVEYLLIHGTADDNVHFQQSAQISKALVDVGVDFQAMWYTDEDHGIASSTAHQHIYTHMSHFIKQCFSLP

`C[C@H](N)C(=O)N1CCCCC1P(=O)(Oc1ccc(Cl)cc1)Oc1ccc(Cl)cc1` (some centres not stated) [listing 1 of 2 here] showed a T1/2 [1] greater than 48 h.
In the case of `C[C@H](N)C(=O)N1CCCCC1P(=O)(Oc1ccc(F)cc1)Oc1ccc(F)cc1` (some centres not stated), the K obs / 1 [2] is reported as 12 M⁻¹ s⁻¹ and the half-life [1] is reported as 68 h.
In the case of `C[C@H](N)C(=O)N1CCCCC1P(=O)(Oc1ccccc1)Oc1ccccc1` (some centres not stated), the K obs / 1 [2] is reported as 12.6 M⁻¹ s⁻¹ and the half-life [1] is reported as greater than 72 h.
For `C[C@H](N)C(=O)N1CCCCC1P(=O)(Oc1ccc(Cl)cc1)Oc1ccc(Cl)cc1` (mixture of isomers) [listing 1 of 2 here], the K obs / 1 [3] was 18 M⁻¹ s⁻¹, the “K obs / 1” value [4] was “No inhibition” and the “K obs / 1” value [5] was “No inhibition”. The K obs / 1 [2] was 156 M⁻¹ s⁻¹, the “K obs / 1” value [6] was “No inhibition” and the “K obs / 1” value (Papain (Carica papaya)) was “No inhibition”.
`C[C@H](N)C(=O)N1CCCCC1P(=O)(Oc1ccc(Cl)cc1)Oc1ccc(Cl)cc1` (some centres not stated) [listing 2 of 2 here] showed a K obs / 1 [2] of 1300 M⁻¹ s⁻¹.
With `C[C@H](N)C(=O)N1CCC[C@H]1P(=O)(Oc1ccc(Cl)cc1)Oc1ccc(Cl)cc1` the K obs / 1 [3] was 26 M⁻¹ s⁻¹, the “K obs / 1” value [4] was “No inhibition” and the “K obs / 1” value [5] was “No inhibition”. The K obs / 1 [2] was 28 M⁻¹ s⁻¹, the half-life [1] was 5.3 h and the “K obs / 1” value [6] was “No inhibition”. For the same molecule, the “K obs / 1” value (Papain (Carica papaya)) was “No inhibition”.
With `C[C@H](N)C(=O)N1CCC[C@H]1P(=O)(Oc1ccccc1)Oc1ccccc1.Cl` the “K obs / 1” value [4] was “No inhibition”, the “K obs / 1” value [5] was “No inhibition” and the K obs / 1 [2] was 1.2 M⁻¹ s⁻¹. For the same molecule, the “K obs / 1” value [7] was “No inhibition”, the “K obs / 1” value [8] was “No inhibition” and the half-life [1] was 23.1 h. For the same molecule, the “K obs / 1” value [6] was “No inhibition” and the “K obs / 1” value (Papain (Carica papaya)) was “No inhibition”.
In the case of `NCCCC[C@H](N)C(=O)N1CCCCC1P(=O)(Oc1ccccc1)Oc1ccccc1` (some centres not stated), the K obs / 1 [2] is reported as 4.2 M⁻¹ s⁻¹ and the half-life [1] is reported as greater than 48 h.
`C[C@H](N)C(=O)N1CCCCC1P(=O)(Oc1ccc(Cl)cc1)Oc1ccc(Cl)cc1` (mixture of isomers) [listing 2 of 2 here] showed a half-life [1] of 67 h.
For `Br.Br.NCCCC[C@H](N)C(=O)N1CCC[C@H]1P(=O)(Oc1ccccc1)Oc1ccccc1`, the K obs / 1 [2] was 1.7 M⁻¹ s⁻¹ and the half-life [1] was 52 h.

— ChEMBL document CHEMBL1127410, “Dipeptide phosphonates as inhibitors of dipeptidyl peptidase IV” (J Med Chem, 1994)
